# According to PubChem BioAssay:
# The source made the active and inactive calls.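 Rule for the calls, unless noted: active = Her2 level under about 52% in both replicate screens, with viability over 70% of control (limit read from the data); inconclusive = Her2 under the limit in one screen only, or viability under 70%; inactive = Her2 level above the set limit.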
# Legend:
# [1] = Her2 expression decrease, cell viability multiplex – SKBR3 breast tumor cells, AlphaScreen, ATP viability, primary screen (AID 461); settings: SKBR3 Her2 protein level, 18-24 h, measured here: SKBR3 viability, ATP luminescence, at 10 µM;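 for Her2 level: lower value means less Her2 protein in the cells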;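 for viability: percent of carrier control wells set as 100% viability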
# [2] = molecular target: Receptor tyrosine-protein kinase erbB-2 (Homo sapiens) (UniProt P04626); test: as above; settings: 18-24 h, at 10 µM, stronger effect = lower value
# Chain of Receptor tyrosine-protein kinase erbB-2 (Homo sapiens) (P04626 whole entry, looked up): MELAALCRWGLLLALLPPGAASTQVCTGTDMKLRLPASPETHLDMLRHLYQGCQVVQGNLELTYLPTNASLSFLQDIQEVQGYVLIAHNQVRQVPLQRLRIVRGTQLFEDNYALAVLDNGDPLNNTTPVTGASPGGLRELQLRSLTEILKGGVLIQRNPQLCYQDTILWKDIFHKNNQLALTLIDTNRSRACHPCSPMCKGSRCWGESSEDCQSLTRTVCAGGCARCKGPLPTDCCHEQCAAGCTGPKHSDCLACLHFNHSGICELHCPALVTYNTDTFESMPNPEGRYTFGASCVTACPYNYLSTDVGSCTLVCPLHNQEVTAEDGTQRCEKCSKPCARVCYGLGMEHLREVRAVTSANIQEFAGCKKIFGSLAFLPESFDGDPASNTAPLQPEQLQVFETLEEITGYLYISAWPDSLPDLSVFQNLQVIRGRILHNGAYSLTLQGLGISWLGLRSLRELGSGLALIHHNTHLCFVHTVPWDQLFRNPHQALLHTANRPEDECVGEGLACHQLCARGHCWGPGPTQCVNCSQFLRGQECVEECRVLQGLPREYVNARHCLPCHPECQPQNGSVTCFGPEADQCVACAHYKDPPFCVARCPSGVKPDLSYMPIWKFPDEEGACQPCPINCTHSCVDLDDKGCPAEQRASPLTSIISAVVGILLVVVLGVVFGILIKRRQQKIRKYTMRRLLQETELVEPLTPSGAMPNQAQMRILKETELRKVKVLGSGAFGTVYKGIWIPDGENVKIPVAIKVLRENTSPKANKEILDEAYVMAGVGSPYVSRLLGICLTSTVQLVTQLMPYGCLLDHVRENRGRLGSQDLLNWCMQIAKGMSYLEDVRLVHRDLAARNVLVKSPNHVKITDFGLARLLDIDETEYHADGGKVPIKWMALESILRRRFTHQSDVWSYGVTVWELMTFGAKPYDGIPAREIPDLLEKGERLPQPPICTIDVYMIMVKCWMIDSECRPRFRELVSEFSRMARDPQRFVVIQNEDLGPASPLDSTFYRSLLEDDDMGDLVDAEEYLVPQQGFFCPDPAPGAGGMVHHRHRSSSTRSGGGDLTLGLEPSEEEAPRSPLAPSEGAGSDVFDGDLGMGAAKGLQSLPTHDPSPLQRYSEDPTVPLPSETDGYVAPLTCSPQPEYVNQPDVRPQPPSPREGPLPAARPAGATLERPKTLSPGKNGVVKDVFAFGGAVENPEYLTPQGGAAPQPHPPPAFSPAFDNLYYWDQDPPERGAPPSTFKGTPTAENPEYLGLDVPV
# [3] = reduced viability of SK-BR-3 breast cancer cells – cell-based, 24 h, human, pilot screen (AID 572;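 active = viability at or below 10% of carrier control in both of two separate runs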;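 note: compound exposure lasted between 18 and 24 h rather than exactly 24 h; 100% = carrier-treated control wells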); settings: SK-BR-3 viability, CellTiter-Glo luminescence, at 10 µM, stronger effect = lower value
# [4] = HUVEC growth inhibition – cell-based, human, primary screen (AID 575;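 active = viability at or below 30% in both replicate assays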;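 note: 100% = median of untreated cell wells with 0.1% DMSO on each plate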); settings: HUVEC proliferation, CellTiter-Glo luminescence, 72 h; at 10 µM; stronger effect = lower value
# Summary of the method: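 Test system – primary HUVEC, no more than 12 passages · Dosing – one dose, 10 µM final, 0.1% DMSO · Times – 72 h treatment at 37 °C · Measured by – ATP-based CellTiter-Glo luminescent read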
# [5] = H69AR cell proliferation blockers – human, duplicate replicates, primary screen (AID 580;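 active = viability at or under a set limit in both replicates, limit being median viability minus 3 SD, cut at about 48% in these data, passing the limit was not always enough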;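 note: 100% = mean luminescence of untreated wells and 0% = no signal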); settings: H69AR lung tumor cells viability, ATP luminescence, 72 h; at 10 µM; stronger effect = lower value
# [6] = MRP1 drug-resistance reversers in H69AR cells – cell-based, doxorubicin co-treatment, pilot screen (AID 601;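 active = viability loss from added drug above about 55%, and viability with drug at most 40%, in both replicates, limit read from the data, passing the limit was not always enough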); settings: CellTiter-Glo, 72 h, at 10 µM; for differential viability (reversal): stronger effect = higher value
# [7] = yeast transport mutant growth inhibition pilot in 384-well plates, post-Golgi transport modulator project (AID 636; in the data active = inhibition above about 31%); settings: absorbance 615 nm, about 18 h, stronger effect = higher value
# [8] = growth suppression of yeast trafficking mutant, preliminary HTS, modulators of trafficking downstream of Golgi apparatus project, 1536-format plate, OD 615 nm (AID 637; in the data active = inhibition above about 30%); settings: yeast transport mutant growth, absorbance 615 nm, 18 h; stronger effect = higher value
# [9] = H69AR cells + 2 uM doxorubicin, measured here: viability with 2 uM doxorubicin, stronger effect = lower value
# [10] = H69AR cells, compound alone cytotoxicity
Compound,viability [1],Her2 level [2],viability [3],viability [4],viability [5],differential viability (reversal) ([6]; H69AR cells + 2 uM doxorubicin),"viability [6, 9]","viability [6, 10]",inhibition [7],inhibition [8]
Cc1cc2c(s1)c1cnn(CC(=O)NCCc3ccccc3)c(=O)c1n2C,120%,98.5% (inactive),120% (inactive),118% (inactive),87.1% (inactive),5.06% (inactive),82%,87.1%,-5.81% (inactive),-3.5% (inactive)
Cn1c(SCC(=O)Nc2ccc3c(c2)oc2ccccc23)nnc1-c1ccccc1,83%,75.5% (inactive),83% (inactive),53.1% (inactive),69.4% (inactive),-7.74% (inactive),77.1%,69.4%,-5.73% (inactive),5.9% (inactive)
COc1ccc(-n2c(SCC#N)nc3ccccc3c2=O)cc1,77%,106% (inactive),77% (inactive),93.5% (inactive),96.4% (inactive),-12.8% (inactive),109%,96.4%,5.06% (inactive),3.28% (inactive)
O=C(CN1C(=O)CSC1=O)N1CCc2ccccc2C1,100%,98% (inactive),100% (inactive),73.4% (inactive),89.6% (inactive),0.255% (inactive),89.3%,89.6%,-2.34% (inactive),-3.5% (inactive)
CCCCn1c(NCCC)nc2c1c(=O)[nH]c(=O)n2C,96%,80% (inactive),96% (inactive),113% (inactive),93.7% (inactive),12.8% (inactive),81%,93.7%,-3.51% (inactive),-0.66% (inactive)
CC(=O)c1cccc(NC(=O)N2CCCc3ccccc32)c1,105%,104% (inactive),105% (inactive),95% (inactive),93.6% (inactive),2.88% (inactive),90.7%,93.6%,-3.73% (inactive),3.93% (inactive)
Fc1ccccc1C(c1nnnn1Cc1ccc2c(c1)OCO2)N1CCN(Cc2ccccc2)CC1 (stereo not given),121%,88% (inactive),121% (inactive),69.6% (inactive),89.3% (inactive),-7.54% (inactive),96.9%,89.3%,2.16% (inactive),-4.13% (inactive)
Cn1c(CNc2nc(-c3ccccc3)cs2)nnc1SCC(=O)N1CCc2ccccc21,96.5%,97.5% (inactive),96.5% (inactive),81.8% (inactive),93.3% (inactive),9.91% (inactive),83.4%,93.3%,-1.62% (inactive),7.14% (inactive)
C=CCNC(=O)c1cccc(Br)c1,92%,94% (inactive),92% (inactive),89.4% (inactive),92% (inactive),-9.44% (inactive),101%,92%,9.59% (inactive),5.08% (inactive)
CCOC(=O)CSC1=Nc2ccccc2C2=NC(CC(=O)NCc3ccc(OC)cc3)C(=O)N12 (stereo not given),117%,89% (inactive),117% (inactive),83% (inactive),99.7% (inactive),2.4% (inactive),97.3%,99.7%,-4.21% (inactive),-1.27% (inactive)
Cc1cccc(NC(=O)Cn2c(=O)n(C)c3ccccc32)c1,100%,90.5% (inactive),100% (inactive),100% (inactive),102% (inactive),9.13% (inactive),92.9%,102%,-3.33% (inactive),-2.7% (inactive)
CCN(CCCNC(=O)C1CCN(S(=O)(=O)c2cccc3nonc23)CC1)Cc1ccccc1,89%,90% (inactive),89% (inactive),103% (inactive),92.9% (inactive),11.1% (inactive),81.8%,92.9%,-5.39% (inactive),2.5% (inactive)
COC(=O)[C@H](C)NC(=O)Nc1cc(OC)ccc1OC,121%,81.5% (inactive),121% (inactive),61.1% (inactive),75.1% (inactive),25% (inactive),50.1%,75.1%,-2.34% (inactive),-0.48% (inactive)
O=c1c2c3c(sc2nc2sc(C4CC4)nn12)CCCC3,110%,92.5% (inactive),110% (inactive),82.7% (inactive),79.7% (inactive),-7.56% (inactive),87.2%,79.7%,-0.39% (inactive),20.7% (inactive)
CCCCP(=O)(CCCC)Cc1ccccc1O,99.5%,104% (inactive),99.5% (inactive),103% (inactive),97.1% (inactive),7.29% (inactive),89.8%,97.1%,-5.32% (inactive),-6.07% (inactive)
CCOC(=O)CN1CC23C=CC(O2)C(C(=O)Nc2ccc(OC)cc2OC)C3C1=O (stereo not given),99%,99% (inactive),99% (inactive),93.7% (inactive),98.9% (inactive),5.06% (inactive),93.9%,98.9%,-0.77% (inactive),1.83% (inactive)

Compound,viability [1],Her2 level [2],viability [3],viability [4],viability [5],differential viability (reversal) ([6]; H69AR cells + 2 uM doxorubicin),"viability [6, 9]","viability [6, 10]",inhibition [7],inhibition [8]
O=C1NC(Nc2ccccn2)(C(F)(F)F)C(=O)N1c1ccc(F)cc1 (stereo not given),102%,89% (inactive),102% (inactive),107% (inactive),103% (inactive),-0.015% (inactive),103%,103%,-5.47% (inactive),1.64% (inactive)
O=C(Nc1ccc2snnc2c1)N1CCSCC1,108%,104% (inactive),108% (inactive),103% (inactive),98.9% (inactive),2.63% (inactive),96.2%,98.9%,0.77% (inactive),-0.5% (inactive)
CC(=O)Nc1ccc(S(=O)(=O)N2CCC(c3nc4ccccc4[nH]3)CC2)cc1,93%,81.5% (inactive),93% (inactive),78.9% (inactive),93.6% (inactive),9.73% (inactive),83.9%,93.6%,-3.78% (inactive),0% (inactive)
O=C(Cn1cnc2c(oc3ccccc32)c1=O)N1CCN(c2ccccc2)CC1,95%,91.5% (inactive),95% (inactive),91.6% (inactive),84.9% (inactive),-2.86% (inactive),87.7%,84.9%,-0.66% (inactive),3.65% (inactive)
CCOC(=O)C(NC(=O)OC(C)C)(Nc1nccs1)C(F)(F)F (stereo not given),89.5%,96.5% (inactive),89.5% (inactive),103% (inactive),110% (inactive),12% (inactive),97.6%,110%,-4.29% (inactive),4.44% (inactive)
C=CCOC(=O)CCC(=O)Nc1cc(OC)nc(OC)n1,112%,112% (inactive),112% (inactive),92.1% (inactive),90.8% (inactive),0.705% (inactive),90.1%,90.8%,-3.07% (inactive),8.73% (inactive)
O=C(CN1C(=O)NC2(CCCCCC2)C1=O)N1CCC(Cc2ccccc2)CC1,87%,94.5% (inactive),87% (inactive),77.2% (inactive),86.7% (inactive),-4.21% (inactive),90.9%,86.7%,-5.33% (inactive),2.46% (inactive)
CCCCn1nnnc1SCC(=O)Nc1cccc(C)n1,108%,115% (inactive),108% (inactive),111% (inactive),113% (inactive),7.5% (inactive),105%,113%,2.3% (inactive),3.5% (inactive)
Cc1ccc(NC(=O)CSc2nnc(-c3cnccn3)n2Cc2ccco2)cc1C,80.5%,93% (inactive),80.5% (inactive),80.6% (inactive),104% (inactive),6.65% (inactive),97.5%,104%,-1.82% (inactive),-7.67% (inactive)
COc1ccc2cc(C(=O)NCc3ccco3)c(=Nc3ccc(C(=O)O)cc3)oc2c1,68%,83% (inactive),68% (inactive),77.4% (inactive),55% (inactive),-14.1% (inactive),69.1%,55%,-5% (inactive),-1% (inactive)
O=C(Nc1ccc2c(c1)OCO2)C1CCCN1C(=O)Nc1ccccc1F (stereo not given),110%,90% (inactive),110% (inactive),104% (inactive),96.2% (inactive),8.28% (inactive),87.9%,96.2%,-2.89% (inactive),-3.97% (inactive)
Cc1nc(N)c(C#N)c(-c2cccnc2)c1C,94%,83.5% (inactive),94% (inactive),74.3% (inactive),102% (inactive),-13.1% (inactive),115%,102%,-2.4% (inactive),-2.86% (inactive)
COC(=O)C1=C(C)Nc2nnnn2C1c1cccs1 (stereo not given),95.5%,101% (inactive),95.5% (inactive),104% (inactive),96.9% (inactive),3.09% (inactive),93.8%,96.9%,2.84% (inactive),5.71% (inactive)
COc1ccccc1C(=O)N1CCNC(=O)C1CC(=O)Nc1ccc(Cl)cc1 (stereo not given),97.5%,89.5% (inactive),97.5% (inactive),99.6% (inactive),95.5% (inactive),-2.83% (inactive),98.3%,95.5%,1.71% (inactive),-2.74% (inactive)
Cc1ccc(NC2=NC3(CCCCC3)N=C(N)N2)c(C)c1,114%,96% (inactive),114% (inactive),87.9% (inactive),102% (inactive),18.6% (inactive),83.9%,102%,2.16% (inactive),-5.87% (inactive)
CC1=NC(Nc2nc(C)c3ccccc3n2)=NC(C)(C)C1,78.5%,72.5% (inactive),78.5% (inactive),74.3% (inactive),62.4% (inactive),-14.6% (inactive),77%,62.4%,-0.39% (inactive),-7.38% (inactive)
